Activity calls are given as the source filed them. The rule behind the calls is not given here.
Experiments:
[1] = Antioxidant activity of the compound assessed as phosphate/Mo5 complex formation at 6.25 to 100 uM after 90 mins; type: functional
Summary of the method: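 Phosphomolybdenum method: compound incubated with 0.6 M H2SO4, 28 mM sodium phosphate and 4 mM ammonium molybdate at 95 °C for 90 min. After cooling to room temperature, absorbance read at 695 nm against a blank. Result expressed as vitamin C equivalent; three independent experiments, mean ± SD.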

[2] = Antioxidant activity of the compound in phosphate buffer at pH 6.6 assessed as potassium ferric cyanide ion reducing activity at 6.25 to 100 uM after 20 mins; type: functional; set-up: scale not given: the % may be the effect or the level left
Summary of the method: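 Ferricyanide reducing power: sample in 0.2 M phosphate buffer, pH 6.6, incubated with 1% w/v potassium ferricyanide at 50 °C for 20 min. Reducing effect expressed relative to vitamin C; three independent experiments, mean ± SD.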

[3] = system: Radical scavenging activity; assay: Antioxidant activity of the compound assessed as DPPH radical scavenging activity at 50 uM; type: functional
Summary of the method: (§1)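 Scavenging of the DPPH radical read by absorbance at 520 nm. % scavenging = (A_blank − A_sample)/A_blank × 100. Scavenging also followed at 0.5, 1, 2, 4, 6, 12 and 24 h. Three independent experiments, mean ± SD, one-way ANOVA.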

[4] = system: Radical scavenging activity; assay: Antioxidant activity of the compound assessed as DPPH radical scavenging activity; type: functional; summary of the method: as §1
[5] = system: RAW264.7; assay: Antioxidant activity in mouse RAW264.7 cells assessed as inhibition of H2O2-induced intracellular ROS formation after 30 mins in dark prior to H2O2 challenge measured after 30 mins post H2O2 challenge by H2DCF-DA based flow cytometry; type: functional, cell-based
Summary of the method: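 RAW 264.7 cells grown in DMEM/10% FBS at 37 °C, 5% CO2. Loaded with 20 µM H2DCF-DA in HBSS for 30 min, then compound (50 and 100 µM) in HBSS for 30 min at 37 °C in the dark. H2O2 challenge for 30 min, cells scraped and filtered, flow cytometry at 488 nm excitation. Geometric mean fluorescence reported; three independent experiments, mean ± SD.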

[6] = Ratio of alpha-tocopherol IC50 to compound IC50 for antioxidant activity of the compound assessed as DPPH radical scavenging activity
[7] = system: RAW264.7; assay: Cytotoxicity against mouse RAW264.7 cells up to 100 uM after 24 hrs by MTT assay; type: cell-based; conditions: raw264.7, 24 h
Summary of the method: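 RAW 264.7 cells (DMEM, 10% FBS, 2 mM glutamine, penicillin/streptomycin; 37 °C, 5% CO2) seeded at 1 × 10^4 cells/well. After 24 h, treated with a range of compound concentrations for 24 h. MTT (1 mg/mL) added for 4 h, formazan dissolved in DMSO, absorbance read at 540 nm.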

SMILES | Activity [1] [%] | Activity [2] | Activity [3] | IC50 [4] [µM] | inhibition [5] | Ratio IC50 [6] | Activity [7]
COc1cc([C@H]2N[C@@H](c3ccc(O)c(OC)c3)[C@H]3CCC[C@H]2C3=O)ccc1O | 56.8 | 116% | 80% |  |  |  | 
Cc1c(C)c2c(c(C)c1O)CC[C@@](C)(CCC[C@H](C)CCC[C@H](C)CCCC(C)C)O2 [ALPHA-TOCOPHEROL] |  |  | Active | 59 |  |  | 
O=C1[C@@H]2CCC[C@@H]1[C@H](c1ccc(O)c(O)c1)N[C@@H]2c1ccc(O)c(O)c1 | 62.3 | 163% | 80% | 26.1 | Dose-dependent effect | 1 | Non-toxic
Oc1ccccc1O [CATECHOL] |  |  |  | 36 |  |  | 
COc1cc(/C=C/C(=O)CC(=O)/C=C/c2ccc(O)c(OC)c2)ccc1O [CURCUMIN] |  |  |  | 35.1 |  |  | 
O=C1O[C@H]([C@@H](O)CO)C(O)=C1O |  | Active | Active |  |  |  | 
